Calls of active or inactive are those of the source. The rule behind the calls is not given here.
What was measured:
MCF7 [1] = assay: Retention time in human MCF7 cells at 10^-5 M by HPLC analysis; assay type: ADME, cell-based; conditions: mcf7, 10 µM
Procedure, shortened: (§1)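 MCF-7 cells exposed to 10^-5 M prodrug for 2 days; culture medium collected, centrifuged to remove cells, diluted to fixed volume and analysed by HPLC. Prodrug and SN-38 identified by retention time; relative amounts taken from chromatographic peak areas.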

[2] = Cytotoxicity against human HCT15 cells assessed as growth inhibition after 72 hrs by SRB assay; assay type: functional, cell-based; conditions: HCT-15, 72 h
Procedure, shortened: (§2)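 Cells from ATCC, 6,000–10,000 per well, treated in triplicate with graded concentrations for 72 h at 37 °C. Growth inhibition read by sulforhodamine B staining; IC50 taken from dose–response curves.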

HT-29 = assay: Cytotoxicity against human HT-29 cells assessed as growth inhibition after 72 hrs by SRB assay; assay type: functional, cell-based; conditions: HT-29, 72 h; procedure, shortened: as §2
MDA-MB-231 = assay: Cytotoxicity against human MDA-MB-231 cells assessed as growth inhibition after 72 hrs by SRB assay; assay type: functional, cell-based; conditions: MDA-MB-231, 72 h; procedure, shortened: as §2
MCF7 [3] = assay: Cytotoxicity against human MCF7 cells assessed as growth inhibition after 72 hrs by SRB assay; assay type: functional, cell-based; conditions: MCF7, 72 h; procedure, shortened: as §2
[4] = Cytotoxicity against human U87MG cells assessed as growth inhibition after 72 hrs by SRB assay; assay type: functional, cell-based, U-87MG ATCC; conditions: U-87 MG; procedure, shortened: as §2
U-251 = assay: Cytotoxicity against human U251 cells assessed as growth inhibition after 72 hrs by SRB assay; assay type: functional, cell-based; conditions: U-251, 72 h; procedure, shortened: as §2
Mus musculus [5] = assay: Toxicity in mouse xenografted with human U87MG cells assessed as death at 15 mg/kg, ip administered as q3w/14 days regime; assay type: organism-based, U-87MG ATCC; conditions: in vivo, 336 h
Mus musculus [6] = assay: Toxicity in mouse xenografted with human U87MG cells assessed as change in body weight at 15 mg/kg, ip administered as q3w/14 days regime (reference value: 23.12%); assay type: organism-based, U-87MG ATCC; conditions: in vivo, 336 h
[7] = Antitumor activity against human U87MG cells xenografted in mouse assessed as tumor volume at 15 mg/kg, ip administered as q3w/14 days regime relative to control; assay type: functional, U-87MG ATCC
Procedure, shortened: (§3)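 Mice bearing U87MG xenografts randomised at about 130 mm3 tumour volume (n = 12 control, n = 6 per treatment); dosing i.p. three times a week to end of study (q3w/14). Read-out is relative tumour volume (RTV), with T/C (%) versus untreated control; significance by Student's t-test.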

[8] = Antitumor activity against human U87MG cells xenografted in mouse assessed as tumor volume at 0.5 mg/kg, ip administered as q3w/14 days regime relative to control; assay type: functional, U-87MG ATCC; procedure, shortened: as §3
Mus musculus [9] = assay: Toxicity in mouse xenografted with human U87MG cells assessed as overt signs of symptoms at 2 mg/kg, ip administered as q3w/14 days regime; assay type: organism-based, U-87MG ATCC; conditions: in vivo, 336 h
Mus musculus [10] = assay: Toxicity in mouse xenografted with human U87MG cells assessed as anaphylactic reaction at 2 mg/kg, ip administered as q3w/14 days regime; assay type: organism-based, U-87MG ATCC; conditions: in vivo, 336 h
[11] = Prodrug activation in pH 7.4 phosphate buffer assessed as H2O2-mediated SN38 release incubated for 8 hrs by HPLC analysis; conditions: pH 7.4, 8 h
Procedure, shortened: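 Prodrug (1 mM) in phosphate buffer pH 7.4 with H2O2 at 0.5–10 mM final, 37 °C for 8 h. Quenched with equal volume of 50 mM sodium thiosulfate; SN-38 release quantified by HPLC.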

MCF7 [12] = assay: Drug level in human MCF7 cells at 10^-5 M after 2 days by HPLC analysis; assay type: ADME, cell-based; conditions: mcf7, 48 h, 10 µM; procedure, shortened: as §1
[13] = molecular target: T1, DNA topoisomerase 1 (Homo sapiens) (UniProt P11387); assay: Inhibition of topoisomerase 1 (unknown origin) assessed as reduction in enzyme-mediated relaxation of supercoiled pBR322 DNA at 100 uM after 30 mins by agarose gel electrophoresis
T1 sequence (whole entry): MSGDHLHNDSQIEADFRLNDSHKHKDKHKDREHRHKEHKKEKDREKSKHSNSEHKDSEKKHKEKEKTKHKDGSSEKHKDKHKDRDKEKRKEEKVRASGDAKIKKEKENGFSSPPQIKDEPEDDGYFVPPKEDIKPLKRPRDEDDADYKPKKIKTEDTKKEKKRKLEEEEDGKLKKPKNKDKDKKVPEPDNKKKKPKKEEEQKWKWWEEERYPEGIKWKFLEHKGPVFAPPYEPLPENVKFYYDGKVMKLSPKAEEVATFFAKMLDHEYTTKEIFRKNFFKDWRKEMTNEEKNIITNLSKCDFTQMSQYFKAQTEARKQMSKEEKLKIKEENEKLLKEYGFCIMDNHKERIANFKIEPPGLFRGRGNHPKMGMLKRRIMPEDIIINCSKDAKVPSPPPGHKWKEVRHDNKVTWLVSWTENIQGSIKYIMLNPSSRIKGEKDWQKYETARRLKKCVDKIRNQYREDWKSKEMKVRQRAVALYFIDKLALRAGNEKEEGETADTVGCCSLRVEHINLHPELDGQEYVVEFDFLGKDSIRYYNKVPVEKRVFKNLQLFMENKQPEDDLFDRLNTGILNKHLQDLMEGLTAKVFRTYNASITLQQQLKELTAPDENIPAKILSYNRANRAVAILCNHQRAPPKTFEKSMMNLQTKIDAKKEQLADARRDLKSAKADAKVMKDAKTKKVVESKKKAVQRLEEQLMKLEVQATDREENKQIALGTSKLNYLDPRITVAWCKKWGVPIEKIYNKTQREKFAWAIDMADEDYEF

Mus musculus [14] = assay: Toxicity in mouse xenografted with human U87MG cells assessed as death at 2 mg/kg, ip administered as q3w/14 days regime; assay type: organism-based, U-87MG ATCC; conditions: in vivo, 336 h
Mus musculus [15] = assay: Toxicity in mouse xenografted with human U87MG cells assessed as death at 0.5 mg/kg, ip administered as q3w/14 days regime; assay type: organism-based, U-87MG ATCC; conditions: in vivo, 336 h
Mus musculus [16] = assay: Toxicity in mouse xenografted with human U87MG cells assessed as change in body weight at 2 mg/kg, ip administered as q3w/14 days regime (reference value: 23.12%); assay type: organism-based, U-87MG ATCC; conditions: in vivo, 336 h
Mus musculus [17] = assay: Toxicity in mouse xenografted with human U87MG cells assessed as change in body weight at 0.5 mg/kg, ip administered as q3w/14 days regime (reference value: 23.12%); assay type: organism-based, U-87MG ATCC; conditions: in vivo, 336 h
[18] = Antitumor activity against human U87MG cells xenografted in mouse assessed as tumor volume at 2 mg/kg, ip administered as q3w/14 days regime relative to control; assay type: functional, U-87MG ATCC; procedure, shortened: as §3

Row | Compound | Retention_time (MCF7 [1]) | IC50 [2] | IC50 (HT-29) | IC50 (MDA-MB-231) | IC50 (MCF7 [3]) | IC50 [4] | IC50 (U-251) | also measured
1 | CCc1c2c(nc3ccc(O)cc13)-c1cc3c(c(=O)n1C2)COC(=O)[C@]3(O)CC [7-ETHYL-10-HYDROXYCAMPTOTHECIN] | 8.85 min | 0.008 µM | 0.054 µM | 1.97 µM | 0.515 µM | 0.03 µM | 0.021 µM | –
2 | CCc1c2c(nc3ccc(B4OC(C)(C)C(C)(C)O4)cc13)-c1cc3c(c(=O)n1C2)COC(=O)[C@]3(O)CC | – | – | – | – | – | – | – | Activity (Mus musculus [5]): Non-toxic; Activity (Mus musculus [6]): 15.88%; T/C [7]: 8.39%
3 | CCc1c2c(nc3ccc(B(O)O)cc13)-c1cc3c(c(=O)n1C2)COC(=O)[C@]3(O)CC | 12.87 min | 0.018 µM | 0.047 µM | 4.28 µM | 0.628 µM | 0.047 µM | 0.036 µM | T/C [8]: 105.99%; Activity (Mus musculus [9]): Non-toxic; Activity (Mus musculus [10]): Non-toxic; Drug metabolism [11]: Dose-dependent effect; Drug uptake (MCF7 [12]): 59%; inhibition [13]: Active; Activity (Mus musculus [14]): Non-toxic; Activity (Mus musculus [15]): Non-toxic; Activity (Mus musculus [16]): 2.11%; Activity (Mus musculus [17]): 12.69%; T/C [18]: 28.1%
